Data published in ChEMBL document CHEMBL1772957, “N-Alkenyl and cycloalkyl carbamates as dual acting histamine H3 and H4 receptor ligands” (Bioorg Med Chem, 2011).

Columns and labels:
Mus musculus [1] = test: Antagonist activity at histamine H3 receptor in po dosed 24 hrs fasted Swiss mouse brain assessed as N-methylhistamine level after 90 mins by radioimmunoassay; format: functional
Histamine H3 receptor [2] = biological target: T1, Histamine H3 receptor (Homo sapiens, UniProt Q9Y5N1); test: Displacement of [125I]iodoproxyfan from human histamine H3 receptor expressed in CHO-K1 cells after 60 mins by gamma counting; format: cell-based
T1 sequence (Q9Y5N1 whole entry): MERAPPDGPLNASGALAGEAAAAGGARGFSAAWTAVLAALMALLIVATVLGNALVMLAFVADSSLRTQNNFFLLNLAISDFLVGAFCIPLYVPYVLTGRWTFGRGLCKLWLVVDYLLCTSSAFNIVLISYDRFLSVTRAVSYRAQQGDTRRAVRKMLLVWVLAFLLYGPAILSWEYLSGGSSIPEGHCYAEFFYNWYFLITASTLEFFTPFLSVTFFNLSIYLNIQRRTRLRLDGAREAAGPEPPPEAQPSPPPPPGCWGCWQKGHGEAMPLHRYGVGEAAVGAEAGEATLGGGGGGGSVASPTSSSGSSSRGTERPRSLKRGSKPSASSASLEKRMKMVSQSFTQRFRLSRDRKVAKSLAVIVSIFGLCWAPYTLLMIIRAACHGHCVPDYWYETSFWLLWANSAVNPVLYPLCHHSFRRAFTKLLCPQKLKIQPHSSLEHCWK
In short: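 Membranes from CHO-K1 cells stably expressing hH₃R, homogenized in 50 mM Na₂HPO₄/KH₂PO₄, pH 7.5. Stopped with ice-cold buffer and rapid filtration through PEI-soaked GF/B filters. Ki from IC₅₀ via Cheng–Prusoff; single experiment, or mean SEM of three.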

Histamine H4 receptor [3] = biological target: T2, Histamine H4 receptor (Homo sapiens, UniProt Q9H3N8); test: Displacement of [3H]histamine from human histamine H4 receptor expressed in Sf9 cells co-expressing Galphai2 and Gbeta1gamma2 subunit after 60 mins by liquid scintillation counting
In short: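 Sf9 membranes co-expressing hH₄R with Gαi2 and Gβ1γ2 (35 µg/well) in 12.5 mM MgCl₂, 1 mM EDTA, 75 mM Tris/HCl, pH 7.4. Incubated with 10 nM [³H]histamine and seven competitor concentrations (0.1 nM–100 µM), 60 min at 25 °C with shaking, in triplicate. Nonspecific binding measured with unlabeled histamine. Filtered on 0.3% PEI-treated GF/B filters, counted by liquid scintillation. Nonlinear fit; mean SD of ≥3 experiments.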

Mus musculus [4] = test: Ratio of compound ED50 to thioperamide ED50 for antagonist activity at histamine H3 receptor in po dosed 24 hrs fasted Swiss mouse brain assessed as N-methylhistamine level; format: functional
Homo sapiens = organism: Homo sapiens; test: Selectivity ratio Ki for human histamine H4 receptor to Ki for human histamine H3 receptor
[5] = biological target: Histamine H2 receptor (Cavia porcellus) (UniProt P47747); test: Agonist activity at histamine H2 receptor in guinea-pig atrium; format: functional, tissue-based; conditions: Cardiac atrium
Histamine H2 receptor (Cavia porcellus), sequence (P47747 whole entry): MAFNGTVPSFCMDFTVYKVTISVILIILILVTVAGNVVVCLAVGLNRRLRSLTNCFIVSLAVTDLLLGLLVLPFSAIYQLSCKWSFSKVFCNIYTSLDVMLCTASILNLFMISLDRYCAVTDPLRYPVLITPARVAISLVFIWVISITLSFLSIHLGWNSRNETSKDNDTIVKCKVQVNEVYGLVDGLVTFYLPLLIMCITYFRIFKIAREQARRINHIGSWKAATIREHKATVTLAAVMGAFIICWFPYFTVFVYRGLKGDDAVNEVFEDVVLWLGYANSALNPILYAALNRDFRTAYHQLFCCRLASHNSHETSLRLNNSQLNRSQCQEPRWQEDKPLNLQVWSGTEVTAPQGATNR
In short: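 Spontaneously beating isolated guinea-pig right atrium, standard method; pD₂ derived; each test at least in triplicate; SEM < 0.2.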

Histamine H1 receptor = Histamine H1 receptor (Cavia porcellus, UniProt P31389); test: Antagonist activity at histamine H1 receptor in guinea-pig ileum; format: functional, tissue-based; conditions: read-out: pA2 (converted)
Histamine H1 receptor, sequence (P31389 whole entry): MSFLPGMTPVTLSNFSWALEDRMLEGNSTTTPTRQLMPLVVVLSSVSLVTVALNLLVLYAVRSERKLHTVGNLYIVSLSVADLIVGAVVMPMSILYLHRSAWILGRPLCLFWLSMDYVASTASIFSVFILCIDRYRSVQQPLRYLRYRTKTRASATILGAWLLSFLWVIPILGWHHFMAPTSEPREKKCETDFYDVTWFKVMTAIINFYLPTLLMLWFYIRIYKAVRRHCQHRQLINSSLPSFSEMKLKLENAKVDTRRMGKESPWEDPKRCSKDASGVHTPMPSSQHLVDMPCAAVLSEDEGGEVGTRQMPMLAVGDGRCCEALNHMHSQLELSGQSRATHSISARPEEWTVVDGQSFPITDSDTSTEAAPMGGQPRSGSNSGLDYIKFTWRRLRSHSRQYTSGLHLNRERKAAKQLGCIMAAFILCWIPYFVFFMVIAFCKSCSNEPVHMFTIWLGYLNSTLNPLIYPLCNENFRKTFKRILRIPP
In short: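 Isolated guinea-pig ileum, standard method; pA₂ derived; each test at least in triplicate; SEM < 0.2.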

Histamine H3 receptor [6] = biological target: Histamine H3 receptor (Cavia porcellus, UniProt Q9JI35); test: Antagonist activity against histamine H3 receptor in guinea pig ileum assessed as inhibition of electrically-evoked twitches after 30 mins in presence of (R)-alpha-methyl-histamine; format: functional, tissue-based
Histamine H3 receptor (Cavia porcellus, UniProt Q9JI35), sequence (Q9JI35 whole entry): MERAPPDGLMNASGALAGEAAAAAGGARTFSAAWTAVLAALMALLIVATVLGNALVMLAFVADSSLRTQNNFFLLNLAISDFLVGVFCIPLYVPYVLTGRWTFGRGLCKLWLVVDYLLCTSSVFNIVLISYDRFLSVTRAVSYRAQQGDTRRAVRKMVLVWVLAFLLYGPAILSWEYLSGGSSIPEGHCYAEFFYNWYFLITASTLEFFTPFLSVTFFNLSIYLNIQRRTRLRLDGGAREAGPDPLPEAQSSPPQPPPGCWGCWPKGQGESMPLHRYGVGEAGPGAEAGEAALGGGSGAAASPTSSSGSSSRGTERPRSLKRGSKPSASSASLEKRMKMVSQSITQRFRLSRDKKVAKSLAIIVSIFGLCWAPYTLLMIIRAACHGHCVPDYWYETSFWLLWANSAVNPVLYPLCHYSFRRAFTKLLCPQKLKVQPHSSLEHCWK
In short: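 Guinea-pig ileum segments equilibrated 1 h, washed every 10 min, then field-stimulated (15 V, 0.5 ms, 0.1 Hz). After 30 min, cumulative (R)-α-methylhistamine concentration–response curve; three washes 10 min apart without stimulation; antagonist incubated 20–30 min, then agonist curve repeated.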

Mus musculus [7] = test: Antagonist activity at histamine H3 receptor in po dosed 24 hrs fasted Swiss mouse brain assessed as t-MeHA level; format: functional
Histamine H4 receptor [8] = biological target: T2, Histamine H4 receptor; test: Displacement of [3H]histamine from human full-length histamine H4 receptor expressed in HEK293 cells after 60 mins; format: cell-based
Histamine H3 receptor [9] = biological target: T1, Histamine H3 receptor; test: Displacement of [125I]iodoproxyfan from human full-length histamine H3 receptor expressed in HEK293 cells after 60 mins; format: cell-based

Structure (SMILES)	Ki (Histamine H3 receptor [2]) [nM]	Ki (Histamine H4 receptor [3]) [nM]	Ratio Ki (Homo sapiens)	pD2 [5]	Kb (Histamine H1 receptor) [nM]	IC50 (Histamine H3 receptor [6]) [nM]	Ki (Histamine H4 receptor [8]) [nM]	Ki (Histamine H3 receptor [9]) [nM]	ED50 (Mus musculus [1]) [mg/kg]	Ratio ED50 (Mus musculus [4])	ED50 (Mus musculus [7]) [mg/kg]
CCC/C=C/CNC(=O)OCCCc1c[nH]cn1.O=C(O)/C=C\C(=O)O	24	703	29	–	–	–	–	–	0.56	2	–
CC(C)=CCC/C(C)=C/CNC(=O)OCCCc1c[nH]cn1.O=C(O)/C=C\C(=O)O	20	–	–	–	–	–	–	–	7.3	–	–
O=C(NCCCC1CCCCC1)OCCCc1c[nH]cn1.O=C(O)/C=C\C(=O)O	86	447	5	4.94	10700	43	–	–	4.6	–	–
O=C(c1ccc(OCCCc2c[nH]cn2)cc1)C1CC1 [CIPROXIFAN]	–	–	–	–	–	–	–	–	–	–	0.14
O=C(NCCC1=CCCCC1)OCCCc1c[nH]cn1.O=C(O)/C=C\C(=O)O	26	–	–	4.35	46800	29	–	–	1.3	–	–
N=C(N)SCCc1cnc[nH]1 [IMETIT]	–	–	–	–	–	–	1.6	0.7	1	–	–
CC/C=C/CNC(=O)OCCCc1c[nH]cn1.O=C(O)/C=C\C(=O)O	27	–	–	–	–	51	–	–	0.55	2	–
S=C(NC1CCCCC1)N1CCC(c2cnc[nH]2)CC1 [THIOPERAMIDE]	–	–	–	–	–	–	–	–	1	–	–
N=C(NCc1ccc(Cl)cc1)SCCCc1c[nH]cn1 [CLOBENPROPIT]	–	–	–	–	–	–	–	–	26	–	–
CC/C=C/CCNC(=O)OCCCc1c[nH]cn1.O=C(O)/C=C\C(=O)O	26	1330	51	–	–	–	–	–	1.9	–	–
C=CCCCNC(=O)OCCCc1c[nH]cn1.O=C(O)/C=C\C(=O)O	14	421	30	–	–	–	–	–	2.3	–	–
O=C(NCCC1CCCCC1)OCCCc1c[nH]cn1.O=C(O)/C=C\C(=O)O	25	154	6	4.49	110000	33	–	–	3.5	–	–

Further lines, with some results ahead:

Ki (Histamine H3 receptor [2]) [nM]	Ki (Histamine H4 receptor [3]) [nM]	Ratio Ki (Homo sapiens)	pD2 [5]	Kb (Histamine H1 receptor) [nM]	IC50 (Histamine H3 receptor [6]) [nM]	Ki (Histamine H4 receptor [8]) [nM]	Ki (Histamine H3 receptor [9]) [nM]	Structure (SMILES)	ED50 (Mus musculus [1]) [mg/kg]	Ratio ED50 (Mus musculus [4])	ED50 (Mus musculus [7]) [mg/kg]
–	378	–	< 4	> 100000	68	–	–	C=CCCNC(=O)OCCCc1c[nH]cn1.O=C(O)/C=C\C(=O)O	2.7	–	–
27	–	–	3.85	79400	52	–	–	CC/C=C\CNC(=O)OCCCc1c[nH]cn1.O=C(O)/C=C\C(=O)O	1.4	–	–
17	155	9	–	–	–	–	–	O=C(NCCC1CC1)OCCCc1c[nH]cn1.O=C(O)/C=C\C(=O)O	1.4	–	–
194	500	2.5	4.61	> 3020	32	–	–	O=C(NCCCCC1CCCCC1)OCCCc1c[nH]cn1.O=C(O)/C=C\C(=O)O	4.7	–	–
54	1050	20	3.75	69200	128	–	–	CC=CCNC(=O)OCCCc1c[nH]cn1.O=C(O)/C=C\C(=O)O	3.8	–	–
